ChEMBL document CHEMBL3407473, “5'-(N-aminoacyl)-sulfonamido-5'-deoxyadenosine: attempts for a stable alternative for aminoacyl-sulfamoyl adenosines as aaRS inhibitors” (2015)
Converted amounts (≈) assume the structure as drawn. The source made the active and inactive calls. No cut-off for these calls is given here.

Assays:
Micrococcus luteus = assay: Antimicrobial activity against Sarcina lutea ATCC 9341 after 18 hrs by broth dilution method; assay type: functional; details: ATCC 9341, 18 h
How it was run: (§1)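 Strains grown overnight in LB, then subcultured the next day in fresh LB. Compounds serially diluted in LB in 96-well plates with cell suspension. Growth read as optical density. Highest concentration tested […], as printed. Broth dilution run in triplicate. MIC50 taken from the OD readings.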

Staphylococcus aureus = assay: Antimicrobial activity against Staphylococcus aureus ATCC 6538 after 18 hrs by broth dilution method; assay type: functional; details: ATCC 6538, 18 h; how it was run: as §1
Candida albicans = assay: Antimicrobial activity against Candida albicans CO11 after 18 hrs by broth dilution method; assay type: functional; details: CO11, 18 h; how it was run: as §1
Escherichia coli [1] = assay: Antimicrobial activity against wild-type Escherichia coli after 18 hrs by broth dilution method; assay type: functional; how it was run: as §1
Escherichia coli [2] = assay: Inhibition of aminoacyl tRNA synthetase in wild-type Escherichia coli S30 cell extract asessed as inhibition of [14C]-radiolabeled aminoacid incorporation at 50 uM after 5 mins by liquid scintillation counting analysis
How it was run: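 Inhibitor incubated with 3 L E. coli wt S30 extract, as printed. Aminoacylation mix: Tris.HCl 30 mM pH 8.0, DTT 1 mM, bulk E. coli tRNA 5 g/l, ATP 3 mM, KCl 30 mM, MgCl2 8 mM, 14C-labelled amino acid 40 M (200 mCi/mmol), units as printed. Samples spotted on papers, washed with cold 10% TCA then acetone, dried. Radioactivity read by scintillation counting.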

Row | SMILES | MIC50 (Micrococcus luteus) | MIC50 (Staphylococcus aureus) | MIC50 (Candida albicans) | MIC50 (Escherichia coli [1]) | inhibition (Escherichia coli [2])
1 | Nc1ncnc2c1ncn2[C@@H]1O[C@H](CS(=O)(=O)NC(=O)[C@@H](N)Cc2ccc(O)cc2)[C@@H](O)[C@H]1O | > 100 µM | > 100 µM | > 100 µM | > 100 µM | 
2 | CC(C)C[C@H](N)C(=O)NS(=O)(=O)C[C@H]1O[C@@H](n2cnc3c(N)ncnc32)[C@H](O)[C@@H]1O | > 100 µM | > 100 µM | > 100 µM | > 100 µM | 
3 | CC[C@H](C)[C@H](N)C(=O)NS(=O)(=O)C[C@H]1O[C@@H](n2cnc3c(N)ncnc32)[C@H](O)[C@@H]1O | > 100 µM | > 100 µM | > 100 µM | > 100 µM | 

Other lines, results leading:

Row | MIC50 (Micrococcus luteus) | MIC50 (Staphylococcus aureus) | MIC50 (Candida albicans) | MIC50 (Escherichia coli [1]) | inhibition (Escherichia coli [2]) | SMILES
4 | > 100 µM | > 100 µM | > 100 µM | > 100 µM |  | NCC(=O)NS(=O)(=O)C[C@H]1O[C@@H](n2cnc3c(N)ncnc32)[C@H](O)[C@@H]1O
5 | > 100 µM | > 100 µM | > 100 µM | > 100 µM |  | Nc1ncnc2c1ncn2[C@@H]1O[C@H](CS(=O)(=O)NC(=O)[C@@H](N)CO)[C@@H](O)[C@H]1O
6 | > 100 µM | > 100 µM | > 100 µM | 50 µM (≈ 22.3 µg/mL) | Active | Nc1ncnc2c1ncn2[C@@H]1O[C@H](CS(=O)(=O)NC(=O)[C@@H](N)CC(=O)O)[C@@H](O)[C@H]1O
